From ChEMBL document CHEMBL4825680, “Structure-based discovery of potent and selective small-molecule inhibitors targeting signal transducer and activator of transcription 3 (STAT3)” (Eur J Med Chem, 2021)

Assays:
MDA-MB-231 = assay: Antiproliferative activity against human MDA-MB-231 cells; assay type: functional, cell-based
A549 = assay: Antiproliferative activity against human A549 cells; assay type: functional, cell-based
MGC-803 = assay: Antiproliferative activity against human MGC-803 cells; assay type: functional, cell-based
[1] = Toxicity in NOD/SCID mouse xenografted with patient-derived breast cancer cells assessed as change in body weight at 5 to 15 mg/kg, ip administered once daily for 20 days; conditions: in vivo, 480 h
[2] = Metabolic stability in human liver microsomes assessed as clearance at 0.1 uM preincubated for 10 mins followed by NADPH addition and measured upto 60 mins by LC-MS/MS analysis; assay type: ADME, Microsome; conditions: 1 h, time <=70 min
How it was run: (§1)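 Microsomes at 0.33 mg/mL in 0.1 M Tris pH 7.4 with 5 mM MgCl2; compound final 0.1 μM (0.01% DMSO, 0.005% BSA). Preincubated 10 min at 37 °C, then started with 1 mM NADPH. Sampled at 0, 7, 17, 30 and 60 min and quenched with cold methanol. Centrifuged, then analysed by LC-MS/MS.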

[3] = Metabolic stability in human liver microsomes assessed as half life at 0.1 uM preincubated for 10 mins followed by NADPH addition and measured upto 60 mins by LC-MS/MS analysis; assay type: ADME, Microsome; conditions: time <=70 min; how it was run: as §1
[4] = Antitumor activity against patient-derived breast cancer cells xenografted in NOD/SCID mouse assessed as tumor growth inhibition at 15 mg/kg, ip administered once daily for 20 days; conditions: Homo sapiens, Breast cancer cell line, 480 h, read-out: TGI

SMILES	IC50 (MDA-MB-231) [µM]	IC50 (A549) [µM]	IC50 (MGC-803) [µM]	Activity [1]	CLH [2] [mL/min/g]	half-life at 0.1 µM [3] [min]	inhibition in vivo at 15 mg/kg [4] [%]
COc1ccn2c(CC(=O)Nc3ccc4c(c3)S(=O)(=O)C=C4)c(-c3cccs3)nc2c1	1.4	1.1	1.3				
Cc1ccn2c(CC(=O)Nc3ccc4c(c3)S(=O)(=O)C=C4)c(-c3ccccc3)nc2c1	1.6	0.7	1				
COc1ccc2c(C(=O)Nc3ccc(-c4ccc(C(C)C)cc4)cc3)cc(-c3ccccc3)nc2c1	> 100	> 100	> 100				
O=C(Nc1nnc(-c2ccco2)o1)c1cc(-c2ccccc2)nc2ccccc12	18.2	11.6	7.43	Non-Toxic			
Cn1cc(-c2ccn3c(CC(=O)Nc4ccc5c(c4)S(=O)(=O)C=C5)c(-c4ccccc4)nc3c2)cn1	1.4	0.8	0.7				
CS(=O)(=O)c1ccc(-c2nc3ccccn3c2CC(=O)Nc2ccc3c(c2)S(=O)(=O)C=C3)cc1	6.4	7.5	6.9				
O=C(Cc1c(-c2ccccc2)nc2cc(-c3ccccc3)ccn12)Nc1ccc2c(c1)S(=O)(=O)C=C2	2.4	1.1	1.7				
COc1ccn2c(CC(=O)Nc3ccc(-c4ccccc4)cc3)c(-c3ccccc3)nc2c1	10.5	3.2	3.5				
COc1ccn2c(CC(=O)Nc3ccc4c(c3)S(=O)(=O)C=C4)c(-c3ccc([N+](=O)[O-])cc3)nc2c1	4.4	1.7	2.6				
COc1ccc2c(C(=O)Nc3ccc(-c4ccc(SC)cc4)cc3)cc(-c3ccccc3)nc2c1	20.2	15.6	15.6				
O=C(Cc1c(-c2ccccc2)nc2cc(Cl)ccn12)Nc1ccc2c(c1)S(=O)(=O)C=C2	1.1	0.7	1.3				
COc1ccn2c(CC(=O)Nc3ccc4c(c3)S(=O)(=O)C=C4)c(-c3ccccc3)nc2c1	1.2	0.6	1		208.4	10.1	
O=C(Cc1c(-c2ccc([N+](=O)[O-])cc2)nc2ccccn12)Nc1ccc2c(c1)S(=O)(=O)C=C2	6.5	5.4	5.2				
COc1ccn2c(C(=O)Nc3ccc(C4CCCCC4)cc3)c(-c3ccccc3)nc2c1	> 100	> 100	> 100				
COc1ccc2c(C(=O)Nc3ccc(C4CCCCC4)cc3)cc(-c3ccccc3)nc2c1	5.9	4.9	4.9				
COc1cccn2c(CC(=O)Nc3ccc4c(c3)S(=O)(=O)C=C4)c(-c3ccccc3)nc12	2.2	1	1.7				
Cc1ccc(-c2nc3ccc(C)cn3c2CC(=O)Nc2ccc3c(c2)S(=O)(=O)C=C3)cc1	2.1	0.9	1.8				

SMILES	IC50 (MDA-MB-231) [µM]	IC50 (A549) [µM]	IC50 (MGC-803) [µM]	Activity [1]	CLH [2] [mL/min/g]	half-life at 0.1 µM [3] [min]	inhibition in vivo at 15 mg/kg [4] [%]
Cc1ccc(-c2nc3ccccn3c2CC(=O)Nc2ccc3c(c2)S(=O)(=O)C=C3)cc1	4.1	5.5	2.7				
COc1ccn2c(CC(=O)Nc3ccc4c(c3)S(=O)(=O)C=C4)c(-c3ccc(S(C)(=O)=O)cc3)nc2c1	5.8	5.8	6.4				
COc1ccc2c(C(=O)Nc3ccc(-c4ccccc4)cc3)cc(-c3ccccc3)nc2c1	5.3	3	2.6				
COc1ccn2c(CC(=O)Nc3ccc4c(c3)S(=O)(=O)C=C4)c(-c3ccc4ccccc4c3)nc2c1	1.4	1	1.5				
COc1ccn2c(CC(=O)Nc3ccc4c(c3)S(=O)(=O)C=C4)c(-c3ccc(C(F)(F)F)cc3)nc2c1	0.7	0.4	0.4		478	4.4	
COc1ccn2c(CC(=O)Nc3ccc(-c4ccco4)cc3)c(-c3ccccc3)nc2c1	10	6.6	2.5				
COc1ccc2nc(-c3ccccc3)c(CC(=O)Nc3ccc4c(c3)S(=O)(=O)C=C4)n2c1	2.1	1.2	1.7				
Cc1ccc2nc(-c3ccc(Cl)cc3)c(CC(=O)Nc3ccc4c(c3)S(=O)(=O)C=C4)n2c1	2	1.2	1.6				
COc1ccc2c(C(=O)Nc3ccc(C(C)C)cc3)cc(-c3ccccc3)nc2c1	> 100	> 100	> 100				
COc1ccc(-c2ccn3c(CC(=O)Nc4ccc5c(c4)S(=O)(=O)C=C5)c(-c4ccccc4)nc3c2)cc1	1	0.7	0.5				
Cc1ccc2nc(-c3ccc(C#N)cc3)c(CC(=O)Nc3ccc4c(c3)S(=O)(=O)C=C4)n2c1	2	2.5	2.4				
O=C(Cc1c(-c2ccccc2)nc2ccc(Br)cn12)Nc1ccc2c(c1)S(=O)(=O)C=C2	2	0.8	1.5				
COc1ccn2c(CC(=O)Nc3ccc(C4CCCCC4)cc3)c(-c3ccccc3)nc2c1	5.4	5.6	4.7				
CCOC(=O)COc1ccc2c(C(=O)Nc3ccc(C4CCCCC4)cc3)cc(-c3ccccc3)nc2c1	> 100	> 100	> 100				
COc1ccn2c(CC(=O)Nc3ccc4c(c3)S(=O)(=O)C=C4)c(-c3ccc(F)cc3)nc2c1	5.1	1.3	0.9				
O=C(O)COc1ccc2c(C(=O)Nc3ccc(C4CCCCC4)cc3)cc(-c3ccccc3)nc2c1	> 100	> 100	> 100				
O=C(Cc1c(-c2ccccc2)nc2cc(Br)ccn12)Nc1ccc2c(c1)S(=O)(=O)C=C2	0.9	0.8	0.9				

Further lines, with some results ahead:

IC50 (MDA-MB-231) [µM]	IC50 (A549) [µM]	IC50 (MGC-803) [µM]	SMILES	Activity [1]	CLH [2] [mL/min/g]	half-life at 0.1 µM [3] [min]	inhibition in vivo at 15 mg/kg [4] [%]
> 100	> 100	> 100	COc1ccc2c(C(=O)NCc3ccc(C4CCCCC4)cc3)cc(-c3ccccc3)nc2c1				
> 100	> 100	50.4	COc1ccc2c(C(=O)Nc3ccc(Cl)cc3)cc(-c3ccccc3)nc2c1				
> 100	40.9	39.6	CCCCc1ccc(NC(=O)c2cc(-c3ccccc3)nc3cc(OC)ccc23)cc1				
50	16.6	14.6	O=C(NCc1ccc(C2CCCCC2)cc1)c1cc(-c2ccccc2)nc2cc(O)ccc12				
10.8	15	15	COc1ccc2c(C(=O)Nc3ccc(-c4cccs4)cc3)cc(-c3ccccc3)nc2c1				
25.5	21.4	15.5	COc1ccc2c(C(=O)Nc3ccc(Br)cc3)cc(-c3ccccc3)nc2c1				
20.2	23.4	22.5	O=C(Cc1cnc2ccccn12)Nc1ccc2c(c1)S(=O)(=O)C=C2				
> 100	> 100	> 100	O=C(Nc1ccc(C2CCCCC2)cc1)c1cc(-c2ccccc2)nc2cc(O)ccc12				
10	5.8	5.9	O=C(Nc1ccc(C2CCCCC2)cc1)c1cc(-c2ccccc2)nc2ccccc12				
> 100	> 100	> 100	COc1ccc2c(C(=O)Nc3ccc(-c4ccc5cc[nH]c5c4)cc3)cc(-c3ccccc3)nc2c1				
5.3	4.3	4.8	COc1ccc2c(C(=O)Nc3ccc(-c4cc5ccccc5o4)cc3)cc(-c3ccccc3)nc2c1				
> 100	> 100	> 100	COc1ccc(NC(=O)c2cc(-c3ccccc3)nc3cc(OC)ccc23)cc1				
> 100	> 100	> 100	COc1ccc2c(C(=O)Nc3ccc(C)cc3)cc(-c3ccccc3)nc2c1				
11.2	29.9	40.4	COc1ccc2c(C(=O)Nc3ccc(-c4ccc(F)cc4)cc3)cc(-c3ccccc3)nc2c1				
> 100	> 100	> 100	O=C(O)COc1ccc2c(C(=O)NCc3ccc(C4CCCCC4)cc3)cc(-c3ccccc3)nc2c1				
> 100	> 100	20.1	O=C(NCc1ccc(C2CCCCC2)cc1)c1cc(-c2ccccc2)nc2ccccc12				
2	5	5.6	CN(CC(=O)N(Cc1ccc(C2CCCCC2)cc1)c1ccc(C(=O)O)c(O)c1)S(=O)(=O)c1c(F)c(F)c(F)c(F)c1F	Non-Toxic			63.6
21	4.9	5.8	COc1ccc(-c2ccc(NC(=O)c3cc(-c4ccccc4)nc4cc(OC)ccc34)cc2)cc1				
10.3	5.5	2.1	COc1ccc2c(C(=O)Nc3ccc(-c4ccco4)cc3)cc(-c3ccccc3)nc2c1				
> 100	> 100	> 100	COc1ccc2c(C(=O)Nc3ccc(F)cc3)cc(-c3ccccc3)nc2c1				
> 100	> 100	> 100	CCOC(=O)COc1ccc2c(C(=O)NCc3ccc(C4CCCCC4)cc3)cc(-c3ccccc3)nc2c1				
> 100	> 100	64.8	COc1ccc2c(C(=O)Nc3ccc(-c4cccnc4)cc3)cc(-c3ccccc3)nc2c1				
